The values below come from ChEMBL document CHEMBL2331352, “Syntheses and anti-allergic activity of 2-((bis(trimethylsilyl)methylthio/methylsulfonyl)methyl)-5-aryl-1,3,4-oxadiazoles” (Eur J Med Chem, 2013).

Active and inactive are the calls of the source. The rule behind the calls is not given here.

The IC50 is the concentration that gives 50% inhibition.

Series [1] relates to RBL-2H3. Description: Cytotoxicity against rat RBL2H3 cells at 50 to 100 uM after 24 hrs by Ez-cytox assay. In kind it is cell-based. The conditions noted are these: rbl-2h3, 24 h. The procedure, abridged:
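IgE-sensitized RBL-2H3 cells (overnight, 200 ng/mL DNP-specific IgE) were exposed to compound at 0, 50 or 100 concentrations at 37 °C for 23–24 h. EZ-Cytox reagent was added at 10% of volume for 1 h at 37 °C and absorbance read at 450 nm. Viability is given as % of untreated control; mean ± S.D. of three independent experiments, each in triplicate.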

Series [2] concerns RBL-2H3. Description: Antiallergic activity in rat RBL2H3 cells assessed as inhibition of IgE/Ag-induced beta-hexosaminidase activity incubated for 30 mins by spectrophotometric analysis. The format is functional, cell-based. The conditions noted are these: for IC50: RBL-2H3, 0.5 h. The procedure, abridged:
(§1)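 RBL-2H3 cells (2 × 10⁵/well) were sensitized overnight with anti-DNP IgE at 200 ng/mL and washed twice in PIPES buffer (25 mM PIPES, pH 7.2, 0.1% BSA, 1 mM CaCl₂, 5.6 mM glucose). They were pretreated 30 min at 37 °C with compound, then challenged with DNP-HSA 25 ng/mL for 15 min at 37 °C and chilled on ice. Supernatant was mixed with p-nitrophenyl-N-acetyl-glucosaminide in 0.1 M citrate pH 4.5 for 1 h at 37 °C. Reaction was stopped with 0.1 M carbonate pH 10.5 and read at 405 nm. Mean ± S.D. of three independent experiments, each in triplicate.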

Series [3] has as its system RBL-2H3. Put plainly: Antiallergic activity in rat RBL2H3 cells assessed as inhibition of IgE/Ag-induced beta-hexosaminidase activity at 100 uM incubated for 30 mins by spectrophotometric analysis. In kind it is functional, cell-based. The procedure, abridged:
as §1

The subject of series [4] is RBL-2H3. Put plainly: Antiallergic activity in rat RBL2H3 cells assessed as inhibition of IgE/Ag-induced beta-hexosaminidase activity at 50 uM incubated for 30 mins by spectrophotometric analysis. The format is functional, cell-based. The procedure, abridged:
as §1

`C[Si](C)(C)C([Si](C)(C)C)S(=O)(=O)Cc1nnc(-c2ccc(Cl)cc2)o1`: the Activity result in the series with RBL-2H3 [1] is “Non-toxic”. Also, in the series with RBL-2H3 [2], the inhibition entry was “Dose-dependent effect” and the IC50 was 75.5 µM. Moreover, the inhibition entry with RBL-2H3 [3] was “Active”.

Take `Cc1ccc(-c2nnc(CS(=O)(=O)C([Si](C)(C)C)[Si](C)(C)C)o2)cc1`: the Activity entry in the series on RBL-2H3 [1] is recorded as “Non-toxic”. Besides, in the series on RBL-2H3 [2], the inhibition entry is “Dose-dependent effect” and the IC50 came to 62.3 µM. Moreover, the inhibition entry with RBL-2H3 [3] is “Active”.

As to `C[Si](C)(C)C(SCc1nnc(-c2ccc(Cl)cc2)o1)[Si](C)(C)C`, the inhibition result in the series with RBL-2H3 [2] is “Dose-dependent effect”. Also, in the series on RBL-2H3 [3], the inhibition entry is “Active”.

As to `Cc1ccc(-c2nnc(CSC([Si](C)(C)C)[Si](C)(C)C)o2)cc1`, in the series with RBL-2H3 [2], the inhibition entry was “Dose-dependent effect”. Also, the inhibition result in the series with RBL-2H3 [3] is “Active”.

Take `C[Si](C)(C)C(SCc1nnc(-c2ccccc2)o1)[Si](C)(C)C`: the inhibition result in the series on RBL-2H3 [4] was “Active”. In addition, in the series with RBL-2H3 [2], the inhibition entry is “Dose-dependent effect” and the IC50 came out at 98.8 µM. The inhibition result with RBL-2H3 [3] was “Active”.

Turning to `C[Si](C)(C)C([Si](C)(C)C)S(=O)(=O)Cc1nnc(-c2ccccc2)o1`, the Activity result with RBL-2H3 [1] was “Non-toxic”. Moreover, in the series with RBL-2H3 [2], the inhibition entry is “Dose-dependent effect” and the IC50 stood at 37.2 µM. Besides, in the series with RBL-2H3 [3], the inhibition result is “Active”.
